Among the data in ChEMBL document CHEMBL4049407, “Positional Scanning Identifies the Molecular Determinants of a High Affinity Multi-Leucine Inhibitor for Furin and PACE4” (J Med Chem, 2017) are Ki, Ratio Ki and Activity values, retold here.

Assay [1] has as its target T1, Proprotein convertase subtilisin/kexin type 6 (Homo sapiens, UniProt P29122).
T1 sequence (P29122 whole entry): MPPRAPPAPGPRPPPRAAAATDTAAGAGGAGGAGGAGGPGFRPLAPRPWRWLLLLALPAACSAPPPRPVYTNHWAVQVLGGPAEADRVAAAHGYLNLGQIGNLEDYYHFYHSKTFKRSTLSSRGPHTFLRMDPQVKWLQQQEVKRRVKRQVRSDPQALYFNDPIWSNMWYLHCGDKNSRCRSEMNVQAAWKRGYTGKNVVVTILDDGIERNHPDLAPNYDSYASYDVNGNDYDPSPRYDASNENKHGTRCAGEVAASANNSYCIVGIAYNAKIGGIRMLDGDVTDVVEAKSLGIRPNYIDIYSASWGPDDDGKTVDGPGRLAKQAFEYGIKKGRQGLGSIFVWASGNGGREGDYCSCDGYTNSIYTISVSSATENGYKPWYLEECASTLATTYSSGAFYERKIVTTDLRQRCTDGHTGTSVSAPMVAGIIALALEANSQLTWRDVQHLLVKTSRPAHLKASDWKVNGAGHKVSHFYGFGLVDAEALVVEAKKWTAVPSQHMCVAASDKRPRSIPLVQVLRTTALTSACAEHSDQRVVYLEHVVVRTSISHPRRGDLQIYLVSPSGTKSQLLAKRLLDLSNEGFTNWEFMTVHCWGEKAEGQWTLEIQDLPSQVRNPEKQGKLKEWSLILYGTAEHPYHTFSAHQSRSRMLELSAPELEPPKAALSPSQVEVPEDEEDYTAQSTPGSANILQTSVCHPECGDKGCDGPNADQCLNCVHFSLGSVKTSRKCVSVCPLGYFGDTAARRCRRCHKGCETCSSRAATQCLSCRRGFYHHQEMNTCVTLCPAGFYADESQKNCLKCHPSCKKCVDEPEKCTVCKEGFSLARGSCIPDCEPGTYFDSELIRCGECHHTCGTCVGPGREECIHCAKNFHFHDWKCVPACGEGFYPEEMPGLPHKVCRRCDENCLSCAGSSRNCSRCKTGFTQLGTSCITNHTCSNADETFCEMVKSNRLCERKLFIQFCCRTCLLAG
In words: Inhibition of recombinant human PACE4 expressed in drosophila S2 cells using pyrGlu-Arg-Thr-Lys-Arg-7-amido-4-methylcoumarin as substrate after 60 mins by spectrofluorometry method. Format: cell-based. In a few lines:
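Human recombinant purified PACE4 at 2 units/100 µL (20.18 nM), in 20 mM BisTris pH 6.5, 1 mM CaCl2, 1.8 mg/mL BSA. Substrate 100 µM, KM 4.035 µM. Inhibitor 1 nM to 10 µM; 60 min at 37°C. Fluorescence ex 370 / em 460 nm. Ki by Morrison tight-binding equation; three independent experiments, mean ± SD.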

The target in assay [2] is Furin (Homo sapiens, UniProt P09958). Nature of the assay: Inhibition of recombinant human furin expressed in drosophila S2 cells using pyrGlu-Arg-Thr-Lys-Arg-7-amido-4-methylcoumarin as substrate after 60 mins by spectrofluorometry method. Format: cell-based. In a few lines:
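Human recombinant purified furin at 2 units/100 µL (0.54 nM), in 100 mM HEPES pH 7.5, 1 mM CaCl2, 1 mM β-mercaptoethanol, 1.8 mg/mL BSA. His-containing peptides run instead in 20 mM BisTris pH 6.5 with the same additives. Substrate 100 µM, KM 5.04 µM. Inhibitor 1 nM to 10 µM; 60 min at 37°C. Fluorescence ex 370 / em 460 nm. Ki by Morrison equation; triplicate experiments, mean ± SD.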

The species entered for assay [3] is Homo sapiens. In words: Selectivity index, ratio of Ki for recombinant human furin expressed in drosophila S2 cells to Ki for recombinant human PACE4 expressed in drosophila S2 cells. In kind it is cell-based. In a few lines: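 Ratio Ki(furin)/Ki(PACE4). […] PACE4 buffer was BisTris pH 6.5; furin buffer was HEPES pH 7.5, or BisTris pH 6.5 for His peptides. Ki fitted by Morrison equation from three independent experiments.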

Assay [4] concerns DU-145. In words: Antiproliferative activity against human DU145 cells assessed as reduction in metabolic activity at 25 to 100 uM after 72 hrs by MTT assay. Format: functional, cell-based. In a few lines: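 First-pass MTT screen of each library peptide on DU145 cells (RPMI 1640, 5% FBS, 1500 cells/well, poly-L-lysine plates). Peptides added 24 h after seeding at 25, 50 and 100 µM in fresh serum medium for 72 h. MTT 1 mg/mL for 4 h; 2-propanol HCl solubilisation. Activity normalised to water vehicle. Mean ± SEM of at least two independent experiments.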

Activity calls are given as the source filed them. The rule behind the calls is not given here. Peptide text beside a SMILES is read from it. * marks the point of attachment. NH(4-amidinobenzyl) = N=C(N)c1ccc(CN*)cc1

Furin, sequence (P09958 whole entry): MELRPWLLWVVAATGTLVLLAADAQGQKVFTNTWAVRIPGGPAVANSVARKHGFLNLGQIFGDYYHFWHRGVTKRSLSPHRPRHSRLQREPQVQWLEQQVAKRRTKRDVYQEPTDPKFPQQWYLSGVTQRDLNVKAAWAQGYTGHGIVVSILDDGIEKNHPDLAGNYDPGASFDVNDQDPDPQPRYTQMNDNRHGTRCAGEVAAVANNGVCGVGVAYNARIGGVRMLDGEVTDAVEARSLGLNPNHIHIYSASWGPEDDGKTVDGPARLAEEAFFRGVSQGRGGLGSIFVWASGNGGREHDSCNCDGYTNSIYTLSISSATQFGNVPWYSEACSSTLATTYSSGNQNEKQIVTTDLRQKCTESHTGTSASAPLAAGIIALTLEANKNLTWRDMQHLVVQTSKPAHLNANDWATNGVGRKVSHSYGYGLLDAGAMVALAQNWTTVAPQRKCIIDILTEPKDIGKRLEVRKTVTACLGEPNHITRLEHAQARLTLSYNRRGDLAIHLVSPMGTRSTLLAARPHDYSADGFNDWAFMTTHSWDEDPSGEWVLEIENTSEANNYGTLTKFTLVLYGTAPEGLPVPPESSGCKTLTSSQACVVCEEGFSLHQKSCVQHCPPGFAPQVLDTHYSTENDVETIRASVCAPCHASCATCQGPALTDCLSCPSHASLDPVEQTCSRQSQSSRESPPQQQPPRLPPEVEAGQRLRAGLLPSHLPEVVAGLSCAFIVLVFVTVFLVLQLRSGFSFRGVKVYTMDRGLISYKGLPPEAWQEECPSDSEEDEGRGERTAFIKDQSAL

Take `CC(=O)N[C@@H](CC(C)C)C(=O)N[C@H](C(=O)N[C@@H](CC(C)C)C(=O)N[C@@H](CC(C)C)C(=O)N[C@@H](CCCNC(=N)N)C(=O)N[C@H](C(=O)N[C@@H](CCCCN)C(=O)NCc1ccc(C(=N)N)cc1)C(C)C)C(C)C` (Ac-LVLLRVK-{NH(4-amidinobenzyl)}): the inhibition constant Ki in assay [1] and in assay [2] was 2 nM throughout. In addition, in assay [3], the Ratio Ki is 1. The result in assay [4] was inactive.

As for `CC(=O)NCC(=O)N[C@@H](CC(C)C)C(=O)N[C@@H](CC(C)C)C(=O)N[C@@H](CC(C)C)C(=O)N[C@@H](CCCNC(=N)N)C(=O)N[C@H](C(=O)N[C@@H](CCCCN)C(=O)NCc1ccc(C(=N)N)cc1)C(C)C` (Ac-GLLLRVK-{NH(4-amidinobenzyl)}), the inhibition constant (Ki) in assay [1] and in assay [2] was 3 nM each time. Also, in assay [3], the Ratio Ki was 1. Moreover, the outcome in assay [4] was inactive.

For the compound `CC(=O)N[C@@H](CC(C)C)C(=O)N[C@@H](CC(C)C)C(=O)N[C@@H](CC(C)C)C(=O)N[C@@H](CC(N)=O)C(=O)N[C@@H](CCCNC(=N)N)C(=O)N[C@H](C(=O)N[C@@H](CCCCN)C(=O)NCc1ccc(C(=N)N)cc1)C(C)C` (Ac-LLLNRVK-{NH(4-amidinobenzyl)}), the inhibitory constant (Ki) in assay [1] came out at 1.7 nM; in assay [2] it was 3 nM. Besides, the Ratio Ki in assay [3] came to 1.8. The outcome in assay [4] was inactive.

With `CC(=O)N[C@@H](CCCCN)C(=O)N[C@@H](CC(C)C)C(=O)N[C@@H](CC(C)C)C(=O)N[C@@H](CC(C)C)C(=O)N[C@@H](CCCNC(=N)N)C(=O)N[C@H](C(=O)N[C@@H](CCCCN)C(=O)NCc1ccc(C(=N)N)cc1)C(C)C` (Ac-KLLLRVK-{NH(4-amidinobenzyl)}), the results for the Ki in assay [1] and in assay [2] were 0.3 nM and 0.4 nM, respectively. The Ratio Ki in assay [3] came out at 1.3. For the same compound, in assay [4], the outcome was inactive.

Regarding `CC(=O)N[C@@H](CC(C)C)C(=O)N[C@@H](CC(C)C)C(=O)N[C@H](C(=O)N[C@@H](CC(C)C)C(=O)N[C@@H](CCCNC(=N)N)C(=O)N[C@H](C(=O)N[C@@H](CCCCN)C(=O)NCc1ccc(C(=N)N)cc1)C(C)C)[C@@H](C)O` (Ac-LLTLRVK-{NH(4-amidinobenzyl)}), the inhibition constant (Ki) in assay [1] was 39 nM; in assay [2], 18 nM. Moreover, in assay [3], the Ratio Ki was found to be 0.5. The result in assay [4] was inactive.

For `CC(=O)N[C@@H](CC(C)C)C(=O)N[C@@H](CC(C)C)C(=O)N[C@@H](CC(C)C)C(=O)N1CCC[C@H]1C(=O)N[C@@H](CCCNC(=N)N)C(=O)N[C@H](C(=O)N[C@@H](CCCCN)C(=O)NCc1ccc(C(=N)N)cc1)C(C)C` (Ac-LLLPRVK-{NH(4-amidinobenzyl)}), the inhibition constant (Ki) in assay [1] was 6 nM; in assay [2] it was 4 nM. Also, the Ratio Ki in assay [3] is 0.7. Moreover, the outcome in assay [4] was inactive.

In the case of `CC(=O)N[C@@H](CC(C)C)C(=O)N[C@@H](CC(C)C)C(=O)N[C@@H](CC(=O)O)C(=O)N[C@@H](CC(C)C)C(=O)N[C@@H](CCCNC(=N)N)C(=O)N[C@H](C(=O)N[C@@H](CCCCN)C(=O)NCc1ccc(C(=N)N)cc1)C(C)C` (Ac-LLDLRVK-{NH(4-amidinobenzyl)}), the Ki in assay [1] and in assay [2] was 140 nM in each case. The Ratio Ki in assay [3] was 1. Further, the outcome in assay [4] was inactive.

Take `CC(=O)N[C@@H](CC(C)C)C(=O)N[C@@H](CC(C)C)C(=O)N[C@@H](CC(C)C)C(=O)N[C@@H](CC(=O)O)C(=O)N[C@@H](CCCNC(=N)N)C(=O)N[C@H](C(=O)N[C@@H](CCCCN)C(=O)NCc1ccc(C(=N)N)cc1)C(C)C` (Ac-LLLDRVK-{NH(4-amidinobenzyl)}): the Ki in assay [1] was 400 nM; in assay [2], 260 nM. Also, the Ratio Ki in assay [3] was 0.6. Besides, the outcome in assay [4] was inactive.

`CC(=O)N[C@@H](CC(C)C)C(=O)N[C@@H](C)C(=O)N[C@@H](CC(C)C)C(=O)N[C@@H](CC(C)C)C(=O)N[C@@H](CCCNC(=N)N)C(=O)N[C@H](C(=O)N[C@@H](CCCCN)C(=O)NCc1ccc(C(=N)N)cc1)C(C)C` (Ac-LALLRVK-{NH(4-amidinobenzyl)}): the inhibitory constant (Ki) in assay [1] came to 2 nM; in assay [2], 1.5 nM. The Ratio Ki in assay [3] is 0.8. Also, the result in assay [4] was inactive.

`CC(=O)N[C@@H](CC(C)C)C(=O)N[C@@H](CC(=O)O)C(=O)N[C@@H](CC(C)C)C(=O)N[C@@H](CC(C)C)C(=O)N[C@@H](CCCNC(=N)N)C(=O)N[C@H](C(=O)N[C@@H](CCCCN)C(=O)NCc1ccc(C(=N)N)cc1)C(C)C` (Ac-LDLLRVK-{NH(4-amidinobenzyl)}): the values for the Ki in assay [1] and in assay [2] were 80 nM and 50 nM, respectively. Moreover, the Ratio Ki in assay [3] was found to be 0.6. Besides, the result in assay [4] was inactive.

Take `CC(=O)N[C@@H](CC(C)C)C(=O)NCC(=O)N[C@@H](CC(C)C)C(=O)N[C@@H](CC(C)C)C(=O)N[C@@H](CCCNC(=N)N)C(=O)N[C@H](C(=O)N[C@@H](CCCCN)C(=O)NCc1ccc(C(=N)N)cc1)C(C)C` (Ac-LGLLRVK-{NH(4-amidinobenzyl)}): the Ki came to 2 nM in assay [1] and 3 nM in assay [2]. In addition, the Ratio Ki in assay [3] came out at 1.5. For the same compound, the result in assay [4] was inactive.

Regarding `CC(=O)N[C@@H](Cc1cnc[nH]1)C(=O)N[C@@H](CC(C)C)C(=O)N[C@@H](CC(C)C)C(=O)N[C@@H](CC(C)C)C(=O)N[C@@H](CCCNC(=N)N)C(=O)N[C@H](C(=O)N[C@@H](CCCCN)C(=O)NCc1ccc(C(=N)N)cc1)C(C)C` (Ac-HLLLRVK-{NH(4-amidinobenzyl)}), the Ki in assay [1] came out at 1.3 nM; in assay [2] it was 1.8 nM. Moreover, the Ratio Ki in assay [3] was found to be 1.4. In addition, the outcome in assay [4] was inactive.

For `CC(=O)N[C@@H](CC(C)C)C(=O)N[C@H](C(=O)N[C@@H](CC(C)C)C(=O)N[C@@H](CC(C)C)C(=O)N[C@@H](CCCNC(=N)N)C(=O)N[C@H](C(=O)N[C@@H](CCCCN)C(=O)NCc1ccc(C(=N)N)cc1)C(C)C)[C@@H](C)O` (Ac-LTLLRVK-{NH(4-amidinobenzyl)}), the inhibitory constant (Ki) was 1 nM in assay [1] and 1.7 nM in assay [2]. In assay [3], the Ratio Ki is 1.7. Besides, the outcome in assay [4] was inactive.

Take `CC(=O)N[C@@H](CC(C)C)C(=O)N[C@@H](CC(C)C)C(=O)N[C@@H](C)C(=O)N[C@@H](CC(C)C)C(=O)N[C@@H](CCCNC(=N)N)C(=O)N[C@H](C(=O)N[C@@H](CCCCN)C(=O)NCc1ccc(C(=N)N)cc1)C(C)C` (Ac-LLALRVK-{NH(4-amidinobenzyl)}): the Ki in assay [1] turned out to be 30 nM; in assay [2], 11 nM. In addition, the Ratio Ki in assay [3] was found to be 0.4. For the same compound, in assay [4], the result was inactive.

Take `CC(=O)N[C@@H](CC(C)C)C(=O)N[C@@H](CC(C)C)C(=O)N[C@@H](CC(C)C)C(=O)NCC(=O)N[C@@H](CCCNC(=N)N)C(=O)N[C@H](C(=O)N[C@@H](CCCCN)C(=O)NCc1ccc(C(=N)N)cc1)C(C)C` (Ac-LLLGRVK-{NH(4-amidinobenzyl)}): the Ki in assay [1] is 18 nM; in assay [2] it was 12 nM. Moreover, the Ratio Ki in assay [3] came to 0.7. Besides, the outcome in assay [4] was inactive.

`CC(=O)N[C@@H](C)C(=O)N[C@@H](CC(C)C)C(=O)N[C@@H](CC(C)C)C(=O)N[C@@H](CC(C)C)C(=O)N[C@@H](CCCNC(=N)N)C(=O)N[C@H](C(=O)N[C@@H](CCCCN)C(=O)NCc1ccc(C(=N)N)cc1)C(C)C` (Ac-ALLLRVK-{NH(4-amidinobenzyl)}): the Ki in assay [1] amounted to 1.5 nM; in assay [2], 3 nM. The Ratio Ki in assay [3] turned out to be 2. In addition, the result in assay [4] was inactive.
